In ChEMBL document CHEMBL3608234, “Synthesis and antiviral evaluation of a novel series of homoserine-based inhibitors of the hepatitis C virus NS3/4A serine protease” (Bioorg Med Chem Lett, 2015):
Values belong to the compound of their own block, whether it stands above or below them.

How the values were obtained:
[1] = Inhibition of full length HCV 1b Con1 NS3/4A protease using HiLyte Fluor 610 peptide substrate by biochemical FRET assay; parameters: species or system Hepatitis C virus (isolate Con1)
Outline: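 Fluorescence (FRET) protease assay on full-length genotype 1b Con1 HCV NS3/4A with HiLyte Fluor 610 peptide substrate; IC50 from percent inhibition versus concentration by four-parameter sigmoidal non-linear regression.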

Hepatitis C virus = experiment: Antiviral activity against HCV Con1 infected in human GS4.1 cells containing HCV Con1 subgenomic replicon assessed as reduction in NS5A protein expression by ELISA method; format: functional, cell-based, Hepacivirus hominis; conditions: genotype 1b Con1
Outline: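 Huh-7 cells carrying HCV Con1 subgenomic replicon (GS4.1); replication followed as NS5A protein expression by ELISA; EC50 from 50% inhibition versus concentration data fitted by four-parameter sigmoidal non-linear regression.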

[2] = Cytotoxicity against human GS4.1 cells assessed as induction of cell death; format: cell-based
Outline: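 GS4.1 cells (Huh-7 with Con1 subgenomic replicon); CC50 taken as concentration giving 50% cell death, from death versus concentration data relative to blank control.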

[3] = Intrinsic clearance in rat liver microsomes incubated for 2 hrs; format: ADME; conditions: read-out: CLH

SMILES: COc1ccc2c(OCC[C@@H]3NC(=O)N(C)CCCC/C=C\[C@@H]4C[C@@]4(C(=O)NS(=O)(=O)C4(F)CC4)NC3=O)cc(-c3nc(C(C)C)cs3)nc2c1Cl
IC50 [1]: 2.7 nM | EC50 (Hepatitis C virus): 150 nM | CC50 [2]: 51.4 µM

SMILES: COc1ccc2c(OCC[C@@H]3NC(=O)N(C)CCCC/C=C\[C@@H]4C[C@@]4(C(=O)NS(=O)(=O)C4(C#N)CC4)NC3=O)cc(-c3nc(C(C)C)cs3)nc2c1Cl
IC50 [1]: 14.4 nM | EC50 (Hepatitis C virus): > 750 nM | CC50 [2]: > 75 µM

SMILES: C#CC1(S(=O)(=O)NC(=O)[C@@]23C[C@H]2/C=C\CCCCN(C)C(=O)N[C@@H](CCOc2cc(-c4nc(C(C)C)cs4)nc4c(Cl)c(OC)ccc24)C(=O)N3)CC1
IC50 [1]: 0.7 nM | EC50 (Hepatitis C virus): 28.9 nM | CC50 [2]: 26.3 µM

SMILES: COc1ccc2c(OCC[C@@H]3NC(=O)N(C)CCCC/C=C\[C@@H]4C[C@@]4(C(=O)NS(=O)(=O)N(C)C)NC3=O)cc(-c3nc(C(C)C)cs3)nc2c1Cl
IC50 [1]: 2.1 nM | EC50 (Hepatitis C virus): 84.5 nM | CC50 [2]: 47.8 µM

SMILES: COc1ccc2c(OCC[C@@H]3NC(=O)N(C)CCCC/C=C\[C@@H]4C[C@@]4(C(=O)NS(=O)(=O)N4CCC(F)(F)C4)NC3=O)cc(-c3nc(C(C)C)cs3)nc2c1Cl
IC50 [1]: 165 nM | EC50 (Hepatitis C virus): > 750 nM | CC50 [2]: 37.6 µM

SMILES: COc1ccc2c(OCC[C@@H]3NC(=O)N(C)CCCC/C=C\[C@@H]4C[C@@]4(C(=O)NS(=O)(=O)N4CCOCC4)NC3=O)cc(-c3nc(C(C)C)cs3)nc2c1Cl
IC50 [1]: 150 nM | EC50 (Hepatitis C virus): > 750 nM | CC50 [2]: 26.4 µM

SMILES: COc1ccc2c(OCC[C@@H]3NC(=O)N(C)CCCC/C=C\[C@@H]4C[C@@]4(C(=O)NS(=O)(=O)N4CCC[C@H]4C#N)NC3=O)cc(-c3nc(C(C)C)cs3)nc2c1Cl
IC50 [1]: 264 nM | EC50 (Hepatitis C virus): > 750 nM | CC50 [2]: 28.3 µM

SMILES: C#C[C@@H]1CCCN1S(=O)(=O)NC(=O)[C@@]12C[C@H]1/C=C\CCCCN(C)C(=O)N[C@@H](CCOc1cc(-c3nc(C(C)C)cs3)nc3c(Cl)c(OC)ccc13)C(=O)N2
IC50 [1]: 33.8 nM | EC50 (Hepatitis C virus): > 750 nM | CC50 [2]: 21.2 µM

SMILES: COc1ccc2c(O[C@@H]3C[C@H]4C(=O)N[C@]5(C(=O)O)C[C@H]5/C=C\CCCCC[C@H](NC(=O)OC5CCCC5)C(=O)N4C3)cc(-c3csc(NC(C)C)n3)nc2c1 [CILUPREVIR]
IC50 [1]: 0.9 nM | EC50 (Hepatitis C virus): 2.8 nM | CC50 [2]: 21 µM

Continued, in another order:

IC50 [1]: 1.4 nM | EC50 (Hepatitis C virus): 145 nM
SMILES: CCCn1cc(-c2cc(OCC[C@@H]3NC(=O)N(C)CCCC/C=C\[C@@H]4C[C@@]4(C(=O)NS(=O)(=O)C4(C)CC4)NC3=O)c3ccc(OC)c(C)c3n2)cn1
CC50 [2]: 62.3 µM

IC50 [1]: 1 nM | EC50 (Hepatitis C virus): 440 nM
SMILES: COc1ccc2c(OCC[C@@H]3NC(=O)N(C)CCCC/C=C\[C@@H]4C[C@@]4(C(=O)NS(=O)(=O)C4(C)CC4)NC3=O)cc(-c3cc(C(F)(F)F)nn3C)nc2c1C
CC50 [2]: 34.5 µM

IC50 [1]: 1.8 nM | EC50 (Hepatitis C virus): 35 nM | microsomal CLint [3]: 14.4 µL/min/mg
SMILES: COc1ccc2c(OCC[C@@H]3NC(=O)N(C)CCCC/C=C\[C@@H]4C[C@@]4(C(=O)NS(=O)(=O)C4(C)CC4)NC3=O)cc(-n3ccc(C(F)(F)F)n3)nc2c1C
CC50 [2]: 45.8 µM

IC50 [1]: 1.1 nM | EC50 (Hepatitis C virus): 15.3 nM
SMILES: COc1ccc2c(OCC[C@@H]3NC(=O)N(C)CCCC/C=C\[C@@H]4C[C@@]4(C(=O)NS(=O)(=O)C4(C)CC4)NC3=O)cc(-n3ccc(C(F)(F)F)n3)nc2c1Cl
CC50 [2]: 48.8 µM

IC50 [1]: 3.3 nM | EC50 (Hepatitis C virus): 89 nM
SMILES: CCC1(S(=O)(=O)NC(=O)[C@@]23C[C@H]2/C=C\CCCCN(C)C(=O)N[C@@H](CCOc2cc(-c4nc(C(C)C)cs4)nc4c(Cl)c(OC)ccc24)C(=O)N3)CC1
CC50 [2]: 49.3 µM
